Reference: ChEMBL document CHEMBL5058577, “EUbOPEN Chemogenomics Library 2 (Multiplex)” (2022)

System: HEK-293T
Experiment: Multiplex assay against HEK293T
Type: toxicity, cell-based
Settings: human
In short: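 Live cells were stained at seeding with Hoechst33342, BioTracker Green Microtubule Cytoskeleton Dye, MitoTracker Red and Annexin V Alexa Fluor 680, then imaged on a CQ1 microscope at 37°C and 5% CO2 after compound addition. CellPathfinder machine-learning gating split cells into Hoechst high-intensity objects or normal cells. Normal cells were split into healthy, pyknosed or fragmented nuclei, and pyknosed cells into mitotic or apoptotic. Tubulin, mitochondrial-mass and membrane-permeability phenotypes are per cents of healthy-nucleus cells.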

[1] = 12 h, 1 µM, compound concentration 1 uM, replicate 1
[2] = 12 h, 1 µM, compound concentration 1 uM, replicate 2
[3] = 12 h, 10 µM, compound concentration 10 uM, replicate 1
[4] = 12 h, 10 µM, compound concentration 10 uM, replicate 2
[5] = 24 h, 1 µM, compound concentration 1 uM, replicate 1
[6] = 24 h, 1 µM, compound concentration 1 uM, replicate 2
[7] = 24 h, 10 µM, compound concentration 10 uM, replicate 1
[8] = 24 h, 10 µM, compound concentration 10 uM, replicate 2
[9] = 48 h, 1 µM, compound concentration 1 uM, replicate 1
[10] = 48 h, 1 µM, compound concentration 1 uM, replicate 2
[11] = 48 h, 10 µM, compound concentration 10 uM, replicate 1
[12] = 48 h, 10 µM, compound concentration 10 uM, replicate 2

Compound: CSc1nc(NC2CCCC2)c([N+](=O)[O-])c(NC2CCCC2)n1 [GS-39783]
- Population Apoptotic (%) [1]: 45%
- Population Fragmented Nuclei (%) [1]: 11%
- Population Healthy Nuclei (%) [1]: 74%
- Population Hoechst High Intensity Objects (%) [1]: 8%
- Population Membrane Permeable-Phenotype (%) [1]: 0%
- Population Mitochondria Different-Phenotype (%) [1]: 41%
- Population Mitotic Cells (%) [1]: 54%
- Population Normal (%) [1]: 91%
- Population Pyknosed Nuclei (%) [1]: 14%
- Population Tubulin-Different-Phenotype (%) [1]: 30%
- Total Cell Count [1]: 346
- Population Apoptotic (%) [2]: 40%
- Population Fragmented Nuclei (%) [2]: 3%
- Population Healthy Nuclei (%) [2]: 85%
- Population Hoechst High Intensity Objects (%) [2]: 4%
- Population Mitochondria Different-Phenotype (%) [2]: 68%
- Population Mitotic Cells (%) [2]: 59%
- Population Normal (%) [2]: 95%
- Population Pyknosed Nuclei (%) [2]: 11%
- Population Tubulin-Different-Phenotype (%) [2]: 27%
- Total Cell Count [2]: 301
- Population Apoptotic (%) [3]: 29%
- Population Fragmented Nuclei (%) [3]: 6%
- Population Healthy Nuclei (%) [3]: 81%
- Population Hoechst High Intensity Objects (%) [3]: 6%
- Population Membrane Permeable-Phenotype (%) [3]: 0%
- Population Mitochondria Different-Phenotype (%) [3]: 50%
- Population Mitotic Cells (%) [3]: 70%
- Population Normal (%) [3]: 93%
- Population Pyknosed Nuclei (%) [3]: 12%
- Population Tubulin-Different-Phenotype (%) [3]: 40%
- Total Cell Count [3]: 449
- Population Apoptotic (%) [4]: 40%
- Population Fragmented Nuclei (%) [4]: 5%
- Population Healthy Nuclei (%) [4]: 84%
- Population Hoechst High Intensity Objects (%) [4]: 5%
- Population Mitochondria Different-Phenotype (%) [4]: 68%
- Population Mitotic Cells (%) [4]: 60%
- Population Normal (%) [4]: 94%
- Population Pyknosed Nuclei (%) [4]: 10%
- Population Tubulin-Different-Phenotype (%) [4]: 29%
- Total Cell Count [4]: 406
- Population Apoptotic (%) [5]: 30%
- Population Fragmented Nuclei (%) [5]: 12%
- Population Healthy Nuclei (%) [5]: 76%
- Population Hoechst High Intensity Objects (%) [5]: 7%
- Population Membrane Permeable-Phenotype (%) [5]: 0%
- Population Mitochondria Different-Phenotype (%) [5]: 25%
- Population Mitotic Cells (%) [5]: 69%
- Population Normal (%) [5]: 92%
- Population Pyknosed Nuclei (%) [5]: 11%
- Population Tubulin-Different-Phenotype (%) [5]: 19%
- Total Cell Count [5]: 492
- Population Apoptotic (%) [6]: 38%
- Population Fragmented Nuclei (%) [6]: 7%
- Population Healthy Nuclei (%) [6]: 84%
- Population Hoechst High Intensity Objects (%) [6]: 8%
- Population Mitochondria Different-Phenotype (%) [6]: 51%
- Population Mitotic Cells (%) [6]: 61%
- Population Normal (%) [6]: 91%
- Population Pyknosed Nuclei (%) [6]: 7%
- Total Cell Count [6]: 360
- Population Apoptotic (%) [7]: 27%
- Population Fragmented Nuclei (%) [7]: 11%
- Population Healthy Nuclei (%) [7]: 78%
- Population Hoechst High Intensity Objects (%) [7]: 5%
- Population Membrane Permeable-Phenotype (%) [7]: 1%
- Population Mitochondria Different-Phenotype (%) [7]: 30%
- Population Mitotic Cells (%) [7]: 72%
- Population Normal (%) [7]: 94%
- Population Pyknosed Nuclei (%) [7]: 10%
- Population Tubulin-Different-Phenotype (%) [7]: 30%
- Total Cell Count [7]: 553
- Population Apoptotic (%) [8]: 37%
- Population Fragmented Nuclei (%) [8]: 8%
- Population Healthy Nuclei (%) [8]: 83%
- Population Hoechst High Intensity Objects (%) [8]: 6%
- Population Membrane Permeable-Phenotype (%) [8]: 0%
- Population Mitochondria Different-Phenotype (%) [8]: 52%
- Population Mitotic Cells (%) [8]: 62%
- Population Normal (%) [8]: 93%
- Population Pyknosed Nuclei (%) [8]: 7%
- Population Tubulin-Different-Phenotype (%) [8]: 28%
- Total Cell Count [8]: 474
- Population Apoptotic (%) [9]: 35%
- Population Fragmented Nuclei (%) [9]: 15%
- Population Healthy Nuclei (%) [9]: 74%
- Population Hoechst High Intensity Objects (%) [9]: 3%
- Population Membrane Permeable-Phenotype (%) [9]: 1%
- Population Mitochondria Different-Phenotype (%) [9]: 22%
- Population Mitotic Cells (%) [9]: 64%
- Population Normal (%) [9]: 96%
- Population Pyknosed Nuclei (%) [9]: 9%
- Population Tubulin-Different-Phenotype (%) [9]: 22%
- Total Cell Count [9]: 775
- Population Apoptotic (%) [10]: 30%
- Population Fragmented Nuclei (%) [10]: 13%
- Population Healthy Nuclei (%) [10]: 77%
- Population Hoechst High Intensity Objects (%) [10]: 6%
- Population Membrane Permeable-Phenotype (%) [10]: 0%
- Population Mitochondria Different-Phenotype (%) [10]: 32%
- Population Mitotic Cells (%) [10]: 69%
- Population Normal (%) [10]: 93%
- Population Pyknosed Nuclei (%) [10]: 8%
- Population Tubulin-Different-Phenotype (%) [10]: 24%
- Total Cell Count [10]: 505
- Population Apoptotic (%) [11]: 17%
- Population Fragmented Nuclei (%) [11]: 14%
- Population Healthy Nuclei (%) [11]: 78%
- Population Hoechst High Intensity Objects (%) [11]: 3%
- Population Membrane Permeable-Phenotype (%) [11]: 1%
- Population Mitochondria Different-Phenotype (%) [11]: 27%
- Population Mitotic Cells (%) [11]: 82%
- Population Normal (%) [11]: 96%
- Population Pyknosed Nuclei (%) [11]: 7%
- Population Tubulin-Different-Phenotype (%) [11]: 21%
- Total Cell Count [11]: 856
- Population Apoptotic (%) [12]: 30%
- Population Fragmented Nuclei (%) [12]: 13%
- Population Healthy Nuclei (%) [12]: 77%
- Population Hoechst High Intensity Objects (%) [12]: 5%
- Population Membrane Permeable-Phenotype (%) [12]: 0%
- Population Mitochondria Different-Phenotype (%) [12]: 35%
- Population Mitotic Cells (%) [12]: 69%
- Population Normal (%) [12]: 94%
- Population Pyknosed Nuclei (%) [12]: 8%
- Total Cell Count [12]: 647
